Source: PMC4062594 (Nature chemical biology, 2014)
“Also recorded” adds a separate entry of the source.

How the values were obtained:
PTP1B1-321 [1] = target: T1, PTP1B1-321 (Homo sapiens, UniProt P18031); test: Binding of recombinant protein to bead-immobilized compound; conditions: in vitro
T1 sequence (P18031 1-321): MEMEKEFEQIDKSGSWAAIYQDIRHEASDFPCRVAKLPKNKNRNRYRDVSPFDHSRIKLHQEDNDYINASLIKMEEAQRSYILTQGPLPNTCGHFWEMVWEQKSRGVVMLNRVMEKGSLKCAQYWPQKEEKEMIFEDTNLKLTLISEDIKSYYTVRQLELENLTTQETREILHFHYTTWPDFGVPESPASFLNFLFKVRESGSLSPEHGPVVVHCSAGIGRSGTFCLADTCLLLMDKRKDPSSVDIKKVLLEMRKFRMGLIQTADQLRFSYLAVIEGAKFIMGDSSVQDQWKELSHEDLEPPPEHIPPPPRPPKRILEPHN
Method in brief: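 Beads were washed in the same buffer plus 0.01% NP-40 and 1% glycerol, then heat-eluted in SDS sample buffer. Eluates were run on 10% SDS-PAGE and stained with Coomassie or silver.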

PTP1B1-405 L192A/S372P = target: T2, PTP1B1-405 L192A/S372P (Homo sapiens, UniProt P18031, L192A/S372P); test: PTP assay, double point mutant; format: biochemical
T2 sequence (P18031 1-405 L192A/S372P): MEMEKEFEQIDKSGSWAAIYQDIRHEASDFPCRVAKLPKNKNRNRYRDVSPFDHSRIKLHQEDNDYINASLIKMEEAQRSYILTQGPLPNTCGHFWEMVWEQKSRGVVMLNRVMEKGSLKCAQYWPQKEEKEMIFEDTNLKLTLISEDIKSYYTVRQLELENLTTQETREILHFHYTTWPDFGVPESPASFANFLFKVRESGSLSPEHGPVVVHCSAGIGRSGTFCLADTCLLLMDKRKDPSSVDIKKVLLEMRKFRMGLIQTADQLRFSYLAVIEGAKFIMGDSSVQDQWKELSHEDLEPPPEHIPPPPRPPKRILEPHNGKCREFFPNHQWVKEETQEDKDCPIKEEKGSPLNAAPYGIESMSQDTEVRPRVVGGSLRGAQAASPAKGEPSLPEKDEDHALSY
Method in brief: (§1)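 Continuous fluorescence PTP assay with 10 nM purified PTP1B and 10 μM DiFMUP substrate. Emission at 450 nm was monitored for 20 minutes.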

[2] = tested on: PTP1B V370, S372 and R373 to alanine; test: PTP assay, alanine point mutants; format: biochemical, human; conditions: data not shown
[3] = target: T3, PTP1B in tumor lysates from NDL2 mice (Mus musculus, UniProt P35821); test: Binding assay with bead-immobilized compound in tumor lysates; conditions: confirmed by immunoblotting
T3 sequence (P35821 1-432): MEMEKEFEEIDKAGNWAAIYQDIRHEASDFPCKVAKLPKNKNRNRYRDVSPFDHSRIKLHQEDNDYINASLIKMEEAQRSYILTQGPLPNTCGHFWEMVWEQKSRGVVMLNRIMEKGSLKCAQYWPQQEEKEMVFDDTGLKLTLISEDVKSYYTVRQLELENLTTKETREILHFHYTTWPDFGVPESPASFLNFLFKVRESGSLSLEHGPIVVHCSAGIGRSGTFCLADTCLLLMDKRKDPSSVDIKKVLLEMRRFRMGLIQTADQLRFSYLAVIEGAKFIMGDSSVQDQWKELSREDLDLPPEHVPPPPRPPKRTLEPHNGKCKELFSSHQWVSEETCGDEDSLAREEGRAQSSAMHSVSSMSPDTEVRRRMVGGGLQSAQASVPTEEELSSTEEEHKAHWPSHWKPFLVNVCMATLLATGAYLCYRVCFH
Method in brief: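 Test compound was coupled through its primary amine to NHS-activated magnetic beads (1 mM, 100 mM triethylamine, 8 h, 4°C), and free NHS groups were blocked with 0.8 M aminoethanol. Beads were incubated with 0–1 mg NDL2 tumour lysate protein and washed. Bound protein was eluted by heat in SDS sample buffer, run on 10% SDS-PAGE and identified by immunoblotting. Beads carrying a related amine compound served as negative control.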

[4] = tested on: panel of breast cancer cells; test: Cell proliferation assay; format: cell-based
Method in brief: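 Cells (1 × 10^4) per well were grown 12–96 hours in growth medium without or with test compound (2 and 5 μM). Proliferation was read by CellTiter-Glo luminescence.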

[5] = tested on: BT474 xenografts re-expressing wild type or L192A/S372P PTP1B; test: BT474 xenografts with PTP1B suppressed and re-expressed; format: in vivo, mouse; conditions: 5 mg/kg, two independent experiments
Method in brief: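 BT474 cells with PTP1B suppressed by RNAi and re-expressing wild type or mutant PTP1B were used. Luciferase-expressing cells (5×10^6) were injected orthotopically into mammary fat pads of SCID-beige mice in 1:1 DMEM/growth factor-reduced Matrigel. Mice were randomised to saline or test compound 5 mg/kg i.p. every third day. Tumours were followed by luciferin imaging and by palpation (volume = width2 × length/2) three times weekly.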

[6] = tested on: NDL2 mammary tumors and lung metastasis; test: NDL2 transgenic mouse model of breast cancer; format: in vivo
Method in brief: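 NDL2 mice with palpable tumours were randomised to saline or test compound (5 or 10 mg/kg, 100 μl) i.p. every third day for 45 days, using freshly prepared solutions. Animals were killed after 45 d, and tumours were removed, counted and weighed. Whole lungs were sectioned, H&E-stained and scored for metastases. Groups had six animals; Student t-test was used.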

PTP1B1-321 [7] = target: T1, PTP1B1-321; test: Direct binding assay with [3H]-MSI-1436; conditions: scintillation counting
Method in brief: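 Protein was captured on Ni-NTA beads (10 min, 25°C) and washed three times with buffer containing 150 mM NaCl. Bound ligand was measured by scintillation and bead-bound protein by BCA. Free ligand was calculated as total minus bound, for Scatchard analysis.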

CFP-PTP1B1-321-YFP = target: T4, CFP-PTP1B1-321-YFP (Homo sapiens, UniProt P18031); test: Intramolecular FRET titration; format: binding; conditions: excitation at 440 nm, 0–5 μM MSI-1436
T4 sequence (P18031 1-321): T1 sequence (P18031 1-321)

PTP1B (1-367) = target: T5, PTP1B (1-367) (Homo sapiens, UniProt P18031); test: PTP assay, truncation mutant; format: biochemical; conditions: similar to PTP1B1-321
T5 sequence (P18031 1-367): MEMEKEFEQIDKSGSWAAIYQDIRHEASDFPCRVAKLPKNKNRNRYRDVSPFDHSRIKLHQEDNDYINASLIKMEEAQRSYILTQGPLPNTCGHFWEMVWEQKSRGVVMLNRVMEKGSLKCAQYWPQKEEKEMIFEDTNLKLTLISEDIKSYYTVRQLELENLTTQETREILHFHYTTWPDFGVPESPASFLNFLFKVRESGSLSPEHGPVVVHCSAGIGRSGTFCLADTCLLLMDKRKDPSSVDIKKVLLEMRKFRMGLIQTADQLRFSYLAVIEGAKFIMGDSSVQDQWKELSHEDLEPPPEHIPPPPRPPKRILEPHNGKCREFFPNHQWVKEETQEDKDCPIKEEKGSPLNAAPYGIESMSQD
Method in brief: as §1

[8] = 5 mg/kg intraperitoneally every third day, relative to control

SMILES: CC(C)[C@@H](CC[C@@H](C)[C@H]1CC[C@H]2[C@@H]3[C@H](O)C[C@H]4C[C@@H](NCCCNCCCCNCCCN)CC[C@]4(C)[C@H]3CC[C@]12C)OS(=O)(=O)O [MSI-1436, Trodusquemine]
- binding to bead-immobilized compound (PTP1B1-321 [1]): bound
- inhibition by MSI-1436 (PTP1B1-405 L192A/S372P): complete loss of inhibition; also recorded: insensitive to MSI-1436
- effect of alanine mutations on inhibition by MSI-1436 [2]: did not affect
- retention of 50 kDa band (PTP1B) by compound beads [3]: PTP1B was cleared from the lysate; also recorded: retained
- nature of effects (cytostatic versus cytotoxic) [4]: primarily cytostatic, rather than cytotoxic
- proliferation ([4]; cells sensitive to Lapatinib, MSI-1436 2 and 5 μM): inhibited proliferation
- sensitivity of xenografts re-expressing wild type PTP1B versus mutant protein [5]: more sensitive
- tumor number [6, 8]: marked decrease
- tumor size [6, 8]: marked decrease
- lung metastasis ([6]; 5 or 10 mg/kg intraperitoneally every third day): essentially abrogated
- stoichiometry (PTP1B1-321 [7]): 1 mol/mol
- FRET (CFP-PTP1B1-321-YFP): did not result in FRET
- inhibitory potency compared to PTP1B1-405 and PTP1B1-394 (PTP1B (1-367)): lower
